Assay results: paper PMC11315199 (Heliyon, 2024)

Experiments:
B16F10 cells = test: Anti-melanogenesis activity on B16F10 murine melanomas; assay type: cell-based; conditions: 20 μg/ml, 72 h
Procedure, shortened: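 B16F10 murine melanoma cells (ATCC; DMEM with 10 % FBS) are seeded in 6-well plates and held 24 h in a CO₂ incubator, then exposed to test compound for 72 h. Cells are washed with 1xPBS, dissolved in 10 % NaOH at 60 °C for 1 h, and melanin is read at 450 nm. % anti-melanogenesis = 100 − (Mt/Mc × 100) versus untreated control. Triplicate, three independent experiments; mean ± SD.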

melanocytes = conditions: 1 mM for 48 h; cited from earlier work
human melanocytes = conditions: doses between 1.25 and 10 μM; cited from earlier work
[1] = tested on: cultured human melanoma cells; conditions: cited from earlier work
tyrosinase = conditions: treating hyperpigmentation disorders; cited from earlier work

With `O=c1cc(CO)occ1O` [kojic acid] the “% Anti-melanogenesis” value (B16F10 cells) was 44.54 ± 2.47%.

For `O=C1O[C@H]([C@@H](O)CO)C([O-])=C1OP(=O)([O-])[O-].O=C1O[C@H]([C@@H](O)CO)C([O-])=C1OP(=O)([O-])[O-].[Mg+2].[Mg+2].[Mg+2]` [MAP, Magnesium ascorbyl phosphate], the “cytotoxic or cell growth inhibiting effects” value (melanocytes) is listed as “no noticeable cytotoxic or cell growth inhibiting effects”.

In the case of `COc1cc(/C=C/C(=O)CC(=O)/C=C/c2ccc(O)c(OC)c2)ccc1O` [CC, Curcumin], the melanocyte viability (human melanocytes) is listed as “without affecting melanocyte viability”.

In the case of `OC[C@H]1O[C@H](Oc2ccc(O)cc2)[C@H](O)[C@@H](O)[C@@H]1O` [AA, Alpha arbutin], the “melanin content and tyrosinase activity” value ([1]; 0.25–0.5 mM) is listed as “decreased melanin content and tyrosinase activity in a dose-dependent manner” and the cell proliferation ([1]; 0.25–1 mM) is listed as “no effect on cell proliferation”.

For `CC(=O)Cc1cc(=O)c2c(C)cc(O)c([C@@H]3O[C@H](CO)[C@@H](O)[C@H](O)[C@H]3O)c2o1` [aloesin], the pigmentation reduction (tyrosinase) is listed as 34%.

For `OC[C@H]1O[C@@H](Oc2ccc(O)cc2)[C@H](O)[C@@H](O)[C@@H]1O` [arbutin], the pigmentation reduction (tyrosinase) is given as 43.5%.
